Data as given in ChEMBL document CHEMBL4834453, “Discovery of N-(6-(5-fluoro-2-(piperidin-1-yl)phenyl)pyridazin-3-yl)-1-(tetrahydro-2H-pyran-4-yl)methanesulfonamide as a brain-permeable and metabolically stable kynurenine monooxygenase inhibitor” (Bioorg Med Chem Lett, 2021).
Values after ≈ are worked out from the molar mass of the structure shown.

Columns and labels:
[1] = Ratio of drug level in cynomolgus monkey striatum to plasma at 5 mg/kg, po measured after 2 hrs of administration
[2] = Plasma concentration in cynomolgus monkey at 5 mg/kg, po measured after 2 hrs of administration; format: ADME, organism-based, Macaca fascicularis
In short: (§1)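 Cynomolgus monkeys (n=2) dosed orally. Blood and brain collected 2 h after dosing. Plasma (ng/mL) and striatum (ng/g) concentrations measured and the striatum/plasma ratio taken per animal and as the mean. Brain free concentration derived using protein binding ratio.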

[3] = Drug uptake in cynomolgus monkey striatum at 5 mg/kg, po measured after 2 hrs of administration; format: ADME, organism-based, Macaca fascicularis; conditions: read-out: Drug uptake; in short: as §1
[4] = Metabolic stability in human liver microsomes assessed as intrinsic clearance incubated for 30 mins in presence of NADPH measured per mg protein; format: ADME, Microsome; conditions: for microsomal CLint: liver microsomes, read-out: CLH
In short: (§2)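 Compound incubated with human or rat hepatic microsomes plus NADPH at 37 °C for 30 min. Intrinsic clearance expressed as μL/min/mg protein.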

[5] = Solubility of the compound at pH 7.4; format: physicochemical; conditions: buffer
[6] = Clearance in mouse; format: ADME, organism-based; conditions: in vivo
[7] = Half life in mouse; format: ADME, organism-based; conditions: in vivo
[8] = Plasma concentration in mouse at 10 mg/kg, po; format: ADME, organism-based; conditions: in vivo
In short: (§3)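 Mouse PK after a single oral dose (2 mg/kg; 10 mg/kg where marked). Plasma concentration given in ng/mL and brain concentration in ng/g tissue. Brain/plasma ratio computed from these. Values given as mean ± spread.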

[9] = Drug concentration in mouse brain at 10 mg/kg, po measured per gm of tissue; format: ADME, organism-based; conditions: in vivo; in short: as §3
[10] = Solubility of the compound at pH 1.2; format: physicochemical; conditions: buffer
[11] = Ratio of drug concentration in brain to plasma in mouse at 10 mg/kg, po; format: ADME, organism-based; conditions: read-out: BPR; in short: as §3
[12] = Glutathione reactivity assessed as dansylatedGSH-compound conjugate formation in presence of human liver microsomes by fluorescence detector based HPLC analysis; format: physicochemical
In short: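 Reactive metabolite trapping: compound incubated with dansylated glutathione and human liver microsomes. dGSH-conjugate quantified by HPLC with fluorescence detection and reported in μmol/L.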

[13] = Metabolic stability in rat liver microsomes assessed as intrinsic clearance incubated for 30 mins in presence of NADPH measured per mg protein; format: ADME, Microsome; conditions: for microsomal CLint: liver microsomes, read-out: CLH; for CLH: microsomes, 0.5 h; in short: as §2
[14] = Ratio of drug concentration in brain to plasma in mouse at 2 mg/kg, po; format: ADME, organism-based; conditions: read-out: BPR; in short: as §3
[15] = Drug concentration in mouse brain at 2 mg/kg, po measured per gm of tissue; format: ADME, organism-based; conditions: in vivo; in short: as §3
[16] = Plasma concentration in mouse at 2 mg/kg, po; format: ADME, organism-based; conditions: in vivo; in short: as §3

| SMILES | microsomal CLint [4] | Drug metabolism [12] | microsomal CLint [13] | further results |
| --- | --- | --- | --- | --- |
| O=C(O)c1cc(-c2ccc(Cl)c(OC3CC3)c2)ncn1 | – | – | – | Kp at 2 h [1]: 0.004; concentration at 2 h [2]: 15600 ng/mL; concentration at 2 h [3]: 64.8 ng/g |
| Cc1ccc(S(=O)(=O)Nc2ccc(-c3ccccc3N3CCCCC3)nn2)cc1 | 1.07 µL/min/mg | 0.000852 µmol/mL | 0.395 µL/min/mg | solubility [5]: < 1 µg/mL; clearance [6]: 67 mL/min/kg; half-life [7]: 18 min; Cp [8]: 808 ng/mL; Ct [9]: 230 ng/g; solubility [10]: 163 µg/mL (≈ 399 µM); Kp [11]: 0.28 |
| COCCCS(=O)(=O)Nc1ccc(-c2cc(F)ccc2N2CCCCC2)nn1 | – | 0 µmol/mL | – | CLH ([4]; microsomes, 0.5 h): 0.026 µL/min/mg; CLH [13]: 0.045 µL/min/mg |
| Cc1ccc(S(=O)(=O)Nc2ccc(-c3c(F)cccc3N3CCCCC3)nn2)cc1 | 0.478 µL/min/mg | 0.000637 µmol/mL | 0.339 µL/min/mg | Kp [14]: 0.28; Ct [15]: 79 ng/g; Cp [16]: 284 ng/mL |
| CCS(=O)(=O)Nc1ccc(-c2cc(F)ccc2N2CCCCC2)nn1 | 0.156 µL/min/mg | 0 µmol/mL | < 0.05 µL/min/mg | – |
| Cc1ccc(S(=O)(=O)Nc2ccc(-c3cccc(F)c3N3CCCCC3)nn2)cc1 | 0.178 µL/min/mg | 0.000146 µmol/mL | 0.518 µL/min/mg | – |
| O=S(=O)(CC(F)(F)F)Nc1ccc(-c2cc(F)ccc2N2CCCCC2)nn1 | 0.569 µL/min/mg | 0 µmol/mL | 0.265 µL/min/mg | – |
| COCCS(=O)(=O)Nc1ccc(-c2cc(F)ccc2N2CCCCC2)nn1 | 0.179 µL/min/mg | 0 µmol/mL | – | CLH [13]: 0.05 µL/min/mg |
| O=S(=O)(CC1CCCC1)Nc1ccc(-c2cc(F)ccc2N2CCCCC2)nn1 | 0.703 µL/min/mg | 0.00049 µmol/mL | 1.6 µL/min/mg | – |
| O=S(=O)(CC1CCCCO1)Nc1ccc(-c2cc(F)ccc2N2CCCCC2)nn1 (stereo unspecified) | 0.139 µL/min/mg | 0 µmol/mL | 0.435 µL/min/mg | – |
| CCCS(=O)(=O)Nc1ccc(-c2cc(F)ccc2N2CCCCC2)nn1 | 0.179 µL/min/mg | 0 µmol/mL | 0.168 µL/min/mg | – |
| CC(C)CS(=O)(=O)Nc1ccc(-c2cc(F)ccc2N2CCCCC2)nn1 | 0.375 µL/min/mg | 0.00011 µmol/mL | 0.483 µL/min/mg | – |
